The text below walks through data of ChEMBL document CHEMBL3085698, “Bioactive lignans from the trunk of Abies holophylla” (J Nat Prod, 2013).

In general, IC50 refers to the concentration that inhibits the measured activity by half.

Data set [1] relates to C6. Description: Induction of NGF secretion in rat C6 cells at 10 uM after 24 hrs by ELISA relative to control. Type of data set: functional. A digest of the protocol: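 Rat C6 glioma cells kept in DMEM with 10% FBS and 1% penicillin-streptomycin under 5% CO2, seeded at 1 × 10^5 cells/well. After 24 h, medium switched to DMEM with 2% FBS containing compound for one day. NGF released into the supernatant quantified by ELISA; viability checked by MTT. 6-Shogaol as positive control.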
In general terms: In an ELISA, binding on a coated surface is turned into a signal by an enzyme label.

A short description of data set [2]: Antineuroinflammatory activity in mouse BV2 cells assessed as inhibition of LPS-induced NO production incubated 30 mins prior to LPS-challenge measured after 24 hrs by Griess assay. Type of data set: functional, cell-based. The note with it: BV-2. The method in brief:
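BV-2 microglia grown in DMEM with 5% FBS and 1% penicillin-streptomycin, plated at 3 × 10^4 cells/well and left 24 h. Compounds added 30 min before 100 ng/mL LPS for 24 h. Supernatant nitrite measured by Griess reagent (1% sulphanilamide, 0.1% naphthylethylenediamine in 5% phosphoric acid), read at 540 nm after 10 min against a sodium nitrite standard. L-NMMA as positive control. IC50 reported.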
A general note: Griess reagent forms a coloured azo dye with nitrite.

Data set [3] is described as follows: Cytotoxicity against LPS-stimulated mouse BV2 cells assessed as cell viability by MTT assay relative to control. Type of data set: cell-based. The note with it: bv-2. A digest of the protocol:
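MTT viability read in the same BV-2 setup: cells at 3 × 10^4 cells/well in DMEM with 5% FBS, compound pretreatment for 30 min, then 100 ng/mL LPS stimulation for 24 h.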
For orientation: Formazan colour is commonly taken as a measure of viable cells.

Take `COc1cc(CCCO)ccc1O[C@@H](CO)Cc1ccc(O[C@@H]2OC[C@@H](O)[C@H](O)[C@H]2O)c(OC)c1`: the Activity is recorded as 169% in data set [1] and “Non-toxic” in data set [3]. In addition, the IC50 in data set [2] came out at 31 µM. The compound `COc1cc(C[C@H]2[C@@H](OC)OC[C@@H]2[C@H](O)c2ccc(O)c(OC)c2)ccc1O` gave an Activity in data set [1] of 165%. The same measure, in the same setting: under `COc1cc([C@@H]2Oc3c(OC)cc(CCCO)cc3[C@H]2CO)ccc1O[C@@H]1O[C@@H](C)[C@H](O)[C@@H](OC)[C@H]1O` stands 159%. `COc1cc(C[C@H]2[C@H](OC)OC[C@@H]2[C@H](O)c2ccc(O)c(OC)c2)ccc1O`: in data set [2], the half-maximal inhibitory concentration (IC50) came out at 36.4 µM. The Activity result in data set [3] is listed as “Non-toxic”. On the same counts, the results for `COc1cc([C@@H]2Oc3c(O)cc(CCCO)cc3[C@H]2CO)ccc1O[C@@H]1O[C@@H](C)[C@H](O)[C@@H](OC)[C@H]1O` (relative stereo) are 32.9 µM and “Non-toxic”. On the same counts, the results for `COc1cc([C@H]2c3cc(O)c(OC)cc3C[C@H]3C(=O)OC[C@H]23)ccc1O` [ALPHA-CONIDENDRIN] are 28.5 µM and “Non-toxic”.

In the case of `CCCCC/C=C/C(=O)CCc1ccc(O)c(OC)c1` [SHOGAOL], the Activity in data set [1] amounted to 129%.
